# Measurements published in ChEMBL document CHEMBL1139013, “Synthesis and biological evaluation of novel 9-substituted-8-hydroxyadenine derivatives as potent interferon inducers” (J Med Chem, 2006).
# What was measured:
# Cynomolgus monkey [1] = assay: Induction of IFN in cynomolgus monkey at 0.1 mg/kg, po; format: functional, Macaca fascicularis
# [2] = Cmax in ferret at 3 mg/kg, po; format: ADME, organism-based, Mustela putorius furo; set-up: dose 3 mg/kg, route oral; conditions: in vivo
# Outline: (§1)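 Male ferrets, 4 months old, dosed orally with compound suspended in 0.5% sodium carboxymethyl cellulose. Blood (0.5 mL) drawn from jugular vein; serum separated at 1630g, 10 min, 4 °C, stored at -20 °C. Compound concentration measured by HPLC; maximum concentration reported in ng/mL.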
# Splenocyte [3] = assay: Induction of IFN in C3H/HeJ mouse splenocytes at 10 nM; format: functional
# Outline: (§2)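 Mouse splenocytes are suspended at 2 × 10⁶ cells/mL in MEM with 5% fetal calf serum, penicillin and streptomycin. They are mixed 1:1 with compound (DMSO stock diluted 500-fold in medium) and cultured 18 h at 37 °C in 5% CO₂. Supernatants are filter-sterilized and stored at -80 °C. IFN (IU/mL) is measured by L929/vesicular stomatitis virus bioassay.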
# Mustela putorius furo [4] = assay: Emetic activities in ferret at 0.3 mg/kg, po; format: organism-based; set-up: dose 0.3 mg/kg, route oral; conditions: in vivo
# Outline: (§3)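 Oral dosing of male ferrets (4 months old) with compound in 0.5% sodium carboxymethyl cellulose vehicle; doses 0.3-30 mg/kg, 5 animals per group. Animals housed singly, video-recorded continuously for 6 h. Tapes scored afterwards for presence or absence of vomiting; reported as number vomiting per group.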
# Cynomolgus monkey [5] = assay: Induction of IFN in cynomolgus monkey at 1 mg/kg, po; format: functional, Macaca fascicularis
# Mustela putorius furo [6] = assay: Emetic activities in ferret at 30 mg/kg, po; format: organism-based; set-up: dose 30 mg/kg, route oral; conditions: in vivo; outline: as §3
# Splenocyte [7] = assay: Induction of IFN in C3H/HeJ mouse splenocytes at 1 nM; format: functional; outline: as §2
# Cynomolgus monkey [8] = assay: Induction of IFN in cynomolgus monkey at 0.3 mg/kg, po; format: functional, Macaca fascicularis
# Splenocyte [9] = assay: Induction of IFN in C3H/HeJ mouse splenocytes at 100 nM; format: functional; outline: as §2
# [10] = Cmax in ferret at 30 mg/kg, po; format: ADME, organism-based, Mustela putorius furo; set-up: dose 30 mg/kg, route oral; conditions: in vivo; outline: as §1
# Mus musculus [11] = assay: Induction of IFN in BALB/c mice at 0.3 mg/kg, po; format: functional
# Mustela putorius furo [12] = assay: Emetic activities in ferret at 3 mg/kg, po; format: organism-based; set-up: dose 3 mg/kg, route oral; conditions: in vivo; outline: as §3
# Splenocyte [13] = assay: Induction of IFN in C3H/HeJ mouse splenocytes at 30 nM; format: functional; outline: as §2
# Splenocyte [14] = assay: Induction of IFN in C3H/HeJ mouse splenocytes at 3 nM; format: functional; outline: as §2
# Mus musculus [15] = assay: Induction of IFN in BALB/c mice at 0.1 mg/kg, po; format: functional
SMILES,Activity (Cynomolgus monkey [1]),Cmax [2],Activity (Splenocyte [3]),Activity (Mustela putorius furo [4]),Activity (Cynomolgus monkey [5]),Activity (Mustela putorius furo [6]),Activity (Splenocyte [7]),Activity (Cynomolgus monkey [8]),Activity (Splenocyte [9]),Cmax [10],Activity (Mus musculus [11]),Activity (Mustela putorius furo [12]),Activity (Splenocyte [13]),Activity (Splenocyte [14]),Activity (Mus musculus [15])
CCCCNc1nc(N)c2nc(O)n(Cc3ccc(Cl)nc3)c2n1,0 IU/ml,20.1 ng/mL,6.8 IU/ml,Not Active,3602 IU/ml,Not Active,<0.5 IU/ml,19 IU/ml,1.5 IU/ml,275 ng/mL,1826 IU/ml,Not Active,2.6 IU/ml,5.6 IU/ml,811 IU/ml
CCCCNc1nc(N)c2nc(O)n(Cc3ccc(OC)nc3)c2n1,3 IU/ml,109 ng/mL,13.4 IU/ml,Not Active,17422 IU/ml,Not Active,<0.5 IU/ml,244 IU/ml,1 IU/ml,1200 ng/mL,1920 IU/ml,Not Active,3 IU/ml,8.2 IU/ml,375 IU/ml
CCCCNc1nc(N)c2nc(O)n(Cc3ccc(C)nc3)c2n1,121 IU/ml,20.8 ng/mL,7.8 IU/ml,Not Active,34810 IU/ml,Not Active,<0.5 IU/ml,591 IU/ml,1.4 IU/ml,1020 ng/mL,1891 IU/ml,Not Active,3.7 IU/ml,4.4 IU/ml,393 IU/ml
